Data as given in ChEMBL document CHEMBL1134782, “Synthesis of 1-benzyl-3-(5'-hydroxymethyl-2'-furyl)indazole analogues as novel antiplatelet agents” (J Med Chem, 2001).

What was measured:
[1] = molecular target: T1, cGMP-specific 3',5'-cyclic phosphodiesterase (Homo sapiens, UniProt O76074); experiment: (§1) Inhibition of PDE5 from platelets
Summary of the method: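 PDE activity fraction incubated with [3H]cGMP as substrate and a range of test-compound concentrations at 37 °C for 10 min. IBMX served as positive control.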

[2] = molecular target: T2, Soluble guanylate cyclase (Homo sapiens) (UniProt Q02153+O75343+P33402+Q02108); experiment: sGC activation was determined in the presence of [alpha-32P]GTP at a concentration of 82 uM; assay type: protein-complex assay
Summary of the method: (§2)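 Soluble guanylate cyclase source was the supernatant fraction of platelet homogenate. It was incubated with [α-32P]GTP and 82 μM test compound at 37 °C for 10 min. Activity was expressed as pmol cGMP/min/mg protein.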

[3] = Inhibition of platelet aggregation induced by AA (100 uM); assay type: functional
Summary of the method: (§3)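 Platelets were preincubated with test compound at 37 °C for 1 min. Values are mean ± SE from three to six separations. Aspirin served as positive control.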

[4] = Inhibition of platelet aggregation induced by Collagen (10 uM); assay type: functional; details: in the assay text read “10 ug/mL” for “10 uM”; summary of the method: as §3
[5] = Inhibition of platelet aggregation induced by PAF (2 ng/mL); assay type: functional; summary of the method: as §3
[6] = Inhibition of platelet aggregation induced by thrombin (0.1 unit/ml); assay type: functional; summary of the method: as §3
[7] = inhibition of platelet aggregation induced by PAF (2 ng/mL); assay type: functional; summary of the method: as §3
[8] = Inhibition of platelet aggregation induced by Collagen (10 ug/mL)
[9] = molecular target: T2, Soluble guanylate cyclase (Homo sapiens); experiment: […] was determined in the presence of [alpha-32P]GTP at a concentration of 82 uM; assay type: protein-complex assay; summary of the method: as §2
[10] = molecular target: T1, cGMP-specific 3',5'-cyclic phosphodiesterase; experiment: as §1; remark: listed apart in the source
Summary of the method: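 PDE activity fraction incubated with [3H]cGMP as substrate and a range of test-compound concentrations at 37 °C for 10 min. […] IBMX served as positive control.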

| SMILES | IC50 [1] [µM] | Activity (pM of cGMP (min)-1 (mg of protein)-1) [2] | IC50 [3] [µM] | IC50 [4] [µM] | IC50 [5] [µM] | IC50 [6] [µM] | IC50 [7] [µM] | IC50 [8] [µM] | Activity (pM of cGMP (min)-1 (mg of protein)-1) [9] | IC50 [10] [µM] |
| --- | --- | --- | --- | --- | --- | --- | --- | --- | --- | --- |
| COCc1ccc(-c2nn(Cc3ccccc3)c3ccccc23)o1 | 13.8 | 32 | 8.2 | 6.6 | 25.5 | 143 |  |  |  |  |
| OCc1ccc(-c2nn(Cc3ccccc3)c3cc(F)ccc23)o1 | 14 | 37.2 | 21.7 | 25.2 | 53.4 | 217 |  |  |  |  |
| COC(=O)c1ccc(-c2nn(-c3ccccc3)c3ccccc23)o1 |  |  | 10.6 | 18.2 | > 270 | > 270 |  |  |  |  |
| O=C(O)c1cccc(-c2nn(Cc3ccccc3)c3ccccc23)c1 |  |  | 156 | 148 |  | > 270 | 235 |  |  |  |
| O=C(O)c1ccc(-c2nn(-c3ccccc3)c3ccccc23)o1 |  |  | > 270 | > 270 |  | > 270 | > 270 |  |  |  |
| O=C(O)c1ccc(-c2nn(Cc3ccccc3)c3cc4c(cc23)OCO4)o1 |  |  | 148 | 150 |  | > 270 | > 270 |  |  |  |
| OCc1ccc(-c2nn(Cc3ccccc3)c3cc4c(cc23)OCO4)o1 |  |  | 96.6 |  | 164 | 239 |  | 105 |  |  |
| O=C(O)c1ccc(-c2nn(Cc3ccccc3)c3ccccc23)o1 |  |  | 83.7 | 75.5 | > 270 | > 270 |  |  |  |  |
| OCc1ccc(-c2nn(-c3ccccc3)c3ccccc23)o1 | 36.3 | 27.8 | 17.9 | 13.7 | 145 | 158 |  |  |  |  |
| Cc1ccc2c(-c3ccc(C(=O)O)o3)nn(Cc3ccccc3)c2c1 |  |  | 150 | 182 |  | > 270 | > 270 |  |  |  |
| Cc1ccc2c(-c3ccc(CO)o3)nn(Cc3ccccc3)c2c1 | 8.4 | 35.1 | 49.4 | 45.9 | 72 | 147 |  |  |  |  |
| Cc1ccc(-c2nn(Cc3ccccc3)c3ccccc23)o1 | 22.3 |  | 47.3 | 27.5 |  | 39.4 | 39.6 |  | 30.9 |  |
| CCOC(=O)c1ccc(-c2nn(Cc3ccccc3)c3ccccc23)cc1 |  |  | 184 | 212 | 164 | 29.3 |  |  |  |  |
| CCOC(=O)c1cccc(-c2nn(Cc3ccccc3)c3ccccc23)c1 |  |  | 125 | 144 |  | > 270 | > 270 |  |  |  |
| COCc1ccc(-c2nn(Cc3ccccc3)c3cc(C)ccc23)o1 |  | 22.1 | 32.4 | 59.3 | 76.3 | 126 |  |  |  |  |
| CC(=O)Oc1ccccc1C(=O)O [ASPIRIN] |  |  | 20 | > 270 | > 270 | > 270 |  |  |  |  |
| COC(=O)c1ccc(-c2nn(Cc3ccccc3)c3cc4c(cc23)OCO4)o1 |  |  | 136 | 168 |  | 260 | 254 |  |  |  |

| SMILES | IC50 [1] [µM] | Activity (pM of cGMP (min)-1 (mg of protein)-1) [2] | IC50 [3] [µM] | IC50 [4] [µM] | IC50 [5] [µM] | IC50 [6] [µM] | IC50 [7] [µM] | IC50 [8] [µM] | Activity (pM of cGMP (min)-1 (mg of protein)-1) [9] | IC50 [10] [µM] |
| --- | --- | --- | --- | --- | --- | --- | --- | --- | --- | --- |
| CC(C)Cn1c(=O)n(C)c(=O)c2[nH]cnc21 [ISOBUTYLMETHYLXANTHINE] |  |  |  |  |  |  |  |  |  | 63 |
| COCc1ccc(-c2nn(Cc3ccccc3)c3cc4c(cc23)OCO4)o1 |  |  | 102 | 113 |  | > 270 | 196 |  |  |  |
| COCc1ccc(-c2nn(Cc3ccccc3)c3cc(OC)ccc23)o1 |  |  | 108 | 115 |  | 256 | 177 |  |  |  |
| O=C(O)c1ccc(-c2nn(Cc3ccccc3)c3ccccc23)cc1 |  |  | 130 | 156 |  | > 270 | 179 |  |  |  |
| COC(=O)c1ccc(-c2nn(Cc3ccccc3)c3cc(OC)ccc23)o1 |  |  | 92.3 | 157 | > 270 | > 270 |  |  |  |  |
| CCN(CC)Cc1ccc(-c2nn(Cc3ccccc3)c3ccccc23)o1 | 63 | 17.9 | 55.7 | 50.4 | 55.9 | 102 |  |  |  |  |
| COC(=O)c1ccc(-c2nn(Cc3ccccc3)c3cc(C)ccc23)o1 |  |  | 64.2 | 78.3 | > 270 | > 270 |  |  |  |  |
| COc1ccc2c(-c3ccc(CO)o3)nn(Cc3ccccc3)c2c1 |  | 39.9 | 49.7 | 46.7 | 89.2 | 168 |  |  |  |  |
| OCc1ccc(-c2nn(Cc3ccccc3)c3ccccc23)cc1 |  |  | 101 | 123 |  | 193 | 143 |  |  |  |
| OCc1ccc(-c2[nH]nc3ccccc23)o1 |  |  | 101 | > 270 |  | > 270 | > 270 |  |  |  |
| COC(=O)c1ccc(-c2nn(Cc3ccccc3)c3ccccc23)o1 |  |  | 81.1 | 162 | > 270 | > 270 |  |  |  |  |
| COc1ccc2c(-c3ccc(C(=O)O)o3)nn(Cc3ccccc3)c2c1 |  |  | 150 | 140 |  | > 270 | > 270 |  |  |  |
| O=C(O)c1ccc(-c2nn(Cc3ccccc3)c3cc(F)ccc23)o1 |  |  | 119 | 180 |  | > 270 | > 270 |  |  |  |
| COCc1ccc(-c2nn(Cc3ccccc3)c3cc(F)ccc23)o1 | 3.9 | 41.8 | 45.9 | 64.1 | 109 | 116 |  |  |  |  |
| COC(=O)c1ccc(-c2nn(Cc3ccccc3)c3cc(F)ccc23)o1 |  |  | 94 |  | 149 | > 270 |  | 101 |  |  |
| OCc1ccc(-c2nn(Cc3ccccc3)c3ccccc23)o1 | 31.9 | 44.6 | 54.3 | 53.8 | 87.3 | 173 |  |  |  |  |
| OCc1cccc(-c2nn(Cc3ccccc3)c3ccccc23)c1 |  |  | 51.3 | 98.1 | 174 | > 270 |  |  |  |  |
